Experimental data taken from ChEMBL document CHEMBL1150422, “Diarylmethyloxime and hydrazone derivatives with 5-indolyl moieties as potent inhibitors of tubulin polymerization” (Bioorg Med Chem, 2008).

Tests used:
HL-60 = assay: Cytotoxicity against human HL60 cells after 72 hrs by XTT method; format: functional, cell-based; settings: HL-60, 72 h
Summary of the method: (§1)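 Cells were seeded in exponential growth per well: HeLa 1.5 × 10³, HT-29 3 × 10³, A-549 5 × 10³, HL-60 3 × 10³. Adherent lines were left to attach for 24 h at 37 °C in 5% CO₂. Cells were exposed to a range of compound concentrations for 72 h. XTT/PMS reagent was then added for 4 h, and absorbance was read at 490 nm against a 655 nm reference. IC50 is the concentration giving 50% inhibition of proliferation.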

Bos taurus [1] = organism: Bos taurus; assay: Inhibition of calf brain tubulin polymerization at 20 uM after 20 mins
Summary of the method: (§2)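 Microtubule protein (1.0 mg/mL) in 0.1 M MES, 1 mM EGTA, 1 mM MgCl₂, 1 mM β-ME, 1.5 mM GTP, pH 6.7 was preincubated with ligand for 30 min at 20 °C, then cooled on ice for 10 min. Assembly was triggered by moving from 4 °C to 37 °C. Inhibition was measured turbidimetrically at 450 nm after 20 min against a no-ligand control.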

A549 = assay: Cytotoxicity against human A549 cells after 72 hrs by XTT method; format: functional, cell-based; settings: A549, 72 h
HeLa = assay: Cytotoxicity against human HeLa cells after 72 hrs by XTT method; format: functional, cell-based
HT-29 = assay: Cytotoxicity against human HT29 cells after 72 hrs by XTT method; format: functional, cell-based; settings: HT-29, 72 h; summary of the method: as §1
[2] = Inhibition of calf brain tubulin polymerization after 20 mins; set-up: species or system Bos taurus
Summary of the method: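 Turbidity at 450 nm was followed using 1.0 mg/mL microtubule protein in 0.1 M MES, 1 mM EGTA, 1 mM MgCl₂, 1 mM β-ME, 1.5 mM GTP, pH 6.7, with a ligand-free control. Samples were preincubated for 30 min at 20 °C, iced for 10 min, and assembly was started by shifting from 4 °C to 37 °C. IC50 was read graphically at 20 min. At least two independent experiments used different protein preparations.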

Bos taurus [3] = organism: Bos taurus; assay: Inhibition of calf brain tubulin polymerization at 30 uM after 20 mins; summary of the method: as §2
Bos taurus [4] = organism: Bos taurus; assay: Inhibition of calf brain tubulin polymerization at 40 uM after 20 mins; summary of the method: as §2

| SMILES | IC50 (HL-60) [µM] | inhibition (Bos taurus [1]) [%] | IC50 (A549) [µM] | IC50 (HeLa) [µM] | IC50 (HT-29) [µM] | IC50 [2] [µM] | inhibition (Bos taurus [3]) [%] | inhibition (Bos taurus [4]) [%] |
| --- | --- | --- | --- | --- | --- | --- | --- | --- |
| COc1cc(/C(=N\OC(C)=O)c2ccc3c(ccn3C)c2)cc(OC)c1OC | > 10 | 41 | – | – | – | – | – | – |
| CCn1ccc2cc(C(OC(C)=O)c3cc(OC)c(OC)c(OC)c3)ccc21 (stereo unspecified) | > 10 | 0 | > 10 | > 1 | > 1 | – | – | – |
| COc1cc(/C(=N/OC(C)=O)c2ccc3c(ccn3C)c2)cc(OC)c1OC | > 10 | 38 | – | – | – | – | – | – |
| COc1cc(/C(=N/O)c2ccc3c(ccn3C)c2)cc(OC)c1OC | 0.11 | – | > 10 | 0.36 | 0.33 | 1.8 | 82 | – |
| COc1cc(/C(=N\OC(=O)OC(C)(C)C)c2ccc3c(ccn3C)c2)cc(OC)c1OC | > 1 | 17 | > 1 | > 1 | > 1 | – | – | – |
| COc1cc(C(=O)c2ccc3c(ccn3C)c2)cc(OC)c1OC | – | – | 0.12 | 0.034 | – | 7.9 | – | 98 |
| CCn1ccc2cc(/C(=N/OC(C)=O)c3cc(OC)c(OC)c(OC)c3)ccc21 | > 1 | 54 | > 10 | > 10 | > 10 | – | – | – |
| CN/N=C(/c1cc(OC)c(OC)c(OC)c1)c1ccc2c(ccn2C)c1 | > 1 | 20 | > 1 | > 1 | > 1 | – | – | – |
| COc1cc(/C(=N/NC(C)=O)c2ccc3c(ccn3C)c2)cc(OC)c1OC | > 1 | – | > 10 | 2.3 | – | – | 14 | – |
| COc1cc(/C(=N/OC(=O)OC(C)(C)C)c2ccc3c(ccn3C)c2)cc(OC)c1OC | > 1 | 10 | > 10 | > 1 | > 1 | – | – | – |
| COc1cc(/C(=N\O)c2ccc3c(ccn3C)c2)cc(OC)c1OC | – | 23 | – | – | – | – | – | – |
| CCn1ccc2cc(/C(=N\OC(C)=O)c3cc(OC)c(OC)c(OC)c3)ccc21 | > 1 | 26 | > 10 | > 1 | > 1 | – | – | – |
| CCn1ccc2cc(C(O)c3cc(OC)c(OC)c(OC)c3)ccc21 (stereo unspecified) | > 10 | 42 | > 10 | > 1 | > 1 | – | – | – |
| CCn1ccc2cc(/C(=N\O)c3cc(OC)c(OC)c(OC)c3)ccc21 | > 1 | 87 | > 10 | > 1 | > 1 | 5.9 | – | – |
| COc1cc(C(OC(C)=O)c2ccc3c(ccn3C)c2)cc(OC)c1OC (stereo unspecified) | 0.24 | 41 | > 10 | 0.0064 | 0.26 | – | – | – |
| COc1cc(C(O)c2ccc3c(ccn3C)c2)cc(OC)c1OC (stereo unspecified) | > 10 | 86 | > 10 | > 1 | > 1 | 18 | – | – |
| CCn1ccc2cc(C(=O)c3cc(OC)c(OC)c(OC)c3)ccc21 | 0.034 | 95 | 0.14 | 0.016 | – | 5.7 | – | – |
| COc1cc(/C(=N/N)c2ccc3c(ccn3C)c2)cc(OC)c1OC | > 10 | – | – | – | – | – | 35 | – |
| CCn1ccc2cc(/C(=N\N)c3cc(OC)c(OC)c(OC)c3)ccc21 | > 1 | – | > 10 | > 1 | > 1 | – | 7 | – |
| COc1ccc(/C=C\c2cc(OC)c(OC)c(OC)c2)cc1O [COMBRETASTATIN A4] | – | – | – | – | 0.002 | 3 | – | – |
| COc1ccc(C(=O)c2cc(OC)c(OC)c(OC)c2)cc1O [PHENSTATIN] | 1.8 | 97 | 0.3 | 0.03 | 0.03 | 2.5 | – | – |
